≈ marks a conversion by molar mass, not a printed value. Calls of active or inactive are those of the source. No cut-off for these calls is given here.
Columns and labels:
Staphylococcus aureus [1] = assay: Antibacterial activity against erythromycin-susceptible Staphylococcus aureus ATCC 25923 incubated for 24 hrs by broth dilution method; format: functional; conditions: ATCC 25923, 24 h
Method in brief: (§1)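 CLSI broth microdilution in cation-adjusted Mueller-Hinton broth. Twofold dilutions spanned 0.25–128 or 0.5–256 µg/mL, with CAM and AZM as controls. Log-phase bacteria were added and incubated 24 h at 37 °C. MIC was read by turbidity as the concentration of the last clear well.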

Bacillus subtilis = assay: Antibacterial activity against penicillin-susceptible Bacillus subtilis ATCC 9372 incubated for 24 hrs by broth dilution method; format: functional; conditions: ATCC 9372, 24 h; method in brief: as §1
Streptococcus pneumoniae [2] = assay: Antibacterial activity against erythromycin-resistant Streptococcus pneumoniae B1 expressing the ermB incubated for 24 hrs by broth dilution method; format: functional
Pseudomonas aeruginosa = assay: Antibacterial activity against penicillin-susceptible Pseudomonas aeruginosa ATCC 27853 incubated for 24 hrs by broth dilution method; format: functional; conditions: ATCC 27853, 24 h; method in brief: as §1
Streptococcus pyogenes [3] = assay: Antibacterial activity against erythromycin-resistant Streptococcus pyogenes 2 clinical isolate incubated for 24 hrs by broth dilution method; format: functional
Streptococcus pneumoniae [4] = assay: Bactericidal activity against erythromycin-resistant Streptococcus pneumoniae AB11 expressing the ermB and mefA at 1 to 4 times MIC incubated for up to 9 hrs by time-kill curve assay; format: functional, organism-based
Streptococcus pneumoniae [5] = assay: Bactericidal activity against erythromycin-resistant Streptococcus pneumoniae AB11 expressing the ermB and mefA incubated for 24 hrs followed by re-plating on tryptic soy agar plates for 24 hrs by broth microdilution assay; format: functional
Method in brief: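 Follows the 24 h, 37 °C CAMH broth microdilution MIC plate; contents of clear wells plated onto tryptic soy agar and incubated 24 h at 37 °C; MBC taken as the lowest concentration giving no colonies.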

Staphylococcus aureus [6] = assay: Antibacterial activity against penicillin-resistant Staphylococcus aureus ATCC 31007 incubated for 24 hrs by broth dilution method; format: functional; conditions: ATCC 31007, 24 h
Staphylococcus aureus [7] = assay: Antibacterial activity against methicillin-resistant Staphylococcus aureus ATCC 43300 incubated for 24 hrs by broth dilution method; format: functional; conditions: ATCC 43300, 24 h
Streptococcus pneumoniae [8] = assay: Ratio of MBC to MIC for erythromycin-resistant Streptococcus pneumoniae AB11 expressing the ermB and mefA; format: functional
Streptococcus pyogenes [9] = assay: Antibacterial activity against erythromycin-susceptible Streptococcus pyogenes 1 clinical isolate incubated for 24 hrs by broth dilution method; format: functional; method in brief: as §1
Streptococcus pneumoniae [10] = assay: Antibacterial activity against erythromycin-resistant Streptococcus pneumoniae AB11 expressing the ermB and mefA incubated for 24 hrs by broth dilution method; format: functional
Streptococcus pneumoniae [11] = assay: Bacteriostatic activity against erythromycin-resistant Streptococcus pneumoniae AB11 expressing the ermB and mefA by time-kill curve assay; format: functional, organism-based
Escherichia coli = assay: Antibacterial activity against penicillin-susceptible Escherichia coli ATCC 25922 incubated for 24 hrs by broth dilution method; format: functional; conditions: ATCC 25922, 24 h; method in brief: as §1
Streptococcus pneumoniae [12] = assay: Bacteriostatic activity against erythromycin-resistant Streptococcus pneumoniae AB11 expressing the ermB and mefA at 1 to 4 times MIC incubated for 9 to 24 hrs by time-kill curve assay; format: functional, organism-based
Staphylococcus aureus [13] = assay: Bactericidal activity against erythromycin-susceptible Staphylococcus aureus ATCC 25923 incubated for 24 hrs followed by re-plating on tryptic soy agar plates for 24 hrs by broth microdilution assay; format: functional; conditions: ATCC 25923, 24 h
Method in brief: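 Built on the broth microdilution MIC set-up (CAMH, 24 h, 37 °C). After 24 h, contents of clear wells were plated on tryptic soy agar and incubated 24 h at 37 °C. MBC was taken as the lowest concentration giving no colonies.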

MCF7 = assay: Cytotoxicity against human MCF7 cells assessed as viable cells up to 32 ug/ml incubated for 24 hrs by MTT assay; format: cell-based; conditions: mcf7, 24 h
Method in brief: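 MCF-7 cells were seeded at 10^4 cells/well and allowed to settle overnight. Compound was added for 24 h, with CAM as control and DMSO as vehicle control. MTT (5 mg/mL stock) was then added for 4 h at 37 °C, formazan dissolved in DMSO for 10 min, and absorbance read at 570 nm. Read-out was percent viable cells.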

Staphylococcus aureus [14] = assay: Ratio of MBC to MIC for erythromycin-susceptible Staphylococcus aureus ATCC 25923; format: functional

| Structure (SMILES) | MIC (Staphylococcus aureus [1]) | MIC (Bacillus subtilis) | MIC (Streptococcus pneumoniae [2]) | MIC (Pseudomonas aeruginosa) | MIC (Streptococcus pyogenes [3]) | Activity (Streptococcus pneumoniae [4]) | MBC (Streptococcus pneumoniae [5]) | MIC (Staphylococcus aureus [6]) | MIC (Staphylococcus aureus [7]) | Ratio (Streptococcus pneumoniae [8]) | MIC (Streptococcus pyogenes [9]) | MIC (Streptococcus pneumoniae [10]) | Activity (Streptococcus pneumoniae [11]) | MIC (Escherichia coli) | Activity (Streptococcus pneumoniae [12]) | MBC (Staphylococcus aureus [13]) | Activity (MCF7) | Ratio (Staphylococcus aureus [14]) |
| --- | --- | --- | --- | --- | --- | --- | --- | --- | --- | --- | --- | --- | --- | --- | --- | --- | --- | --- |
| CCCCc1ccc(-c2cn(C[C@@H]3CN(C)C[C@@H](C)[C@@H](O)[C@H](C)C[C@@](C)(OC)[C@H](O[C@@H]4O[C@H](C)C[C@H](N(C)C)[C@H]4O)[C@@H](C)[C@H](O[C@H]4C[C@@](C)(OC)[C@@H](O)[C@H](C)O4)[C@@H](C)C(=O)O3)nn2)cc1 | 8 µg/mL (≈ 8.71 µM) | 32 µg/mL (≈ 34.8 µM) | 64 µg/mL (≈ 69.7 µM) | > 128 µg/mL | 8 µg/mL (≈ 8.71 µM) | Active | 64 µg/mL (≈ 69.7 µM) | 8 µg/mL (≈ 8.71 µM) | 8 µg/mL (≈ 8.71 µM) | 8 | 8 µg/mL (≈ 8.71 µM) | 8 µg/mL (≈ 8.71 µM) | Dose-dependent effect | > 128 µg/mL | Active |  |  |  |
| CO[C@]1(C)C[C@@H](C)[C@H](O)[C@H](C)CN(C)C[C@H](COCc2cn(-c3ccccn3)nn2)OC(=O)[C@H](C)[C@@H](O[C@H]2C[C@@](C)(OC)[C@@H](O)[C@H](C)O2)[C@H](C)[C@H]1O[C@@H]1O[C@H](C)C[C@H](N(C)C)[C@H]1O | ≤ 0.25 µg/mL | ≤ 0.25 µg/mL | > 256 µg/mL | 16 µg/mL (≈ 17.9 µM) | 128 µg/mL (≈ 143 µM) |  |  | > 256 µg/mL | > 256 µg/mL |  | 0.5 µg/mL (≈ 0.56 µM) | 128 µg/mL (≈ 143 µM) |  | 64 µg/mL (≈ 71.7 µM) |  | > 128 µg/mL | Non-Toxic | >512 |
